Assay [1] can be described thus: Concentration of drug required to reduce V-79 cell survival to 50% of controls in a SRB assay. The class given is functional, cell-based. The conditions noted are these: Cricetulus griseus, V79. The method, boiled down: (§1)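 V-79 cells (about 7 × 10³ per 100 μL) preincubated 24 h, then exposed to drug for 3 h under oxic conditions. Washed 5× with HBSS and grown 48 h more. Fixed with TCA and stained with SRB. Bound dye dissolved in 10 mM Tris, spotted on TLC and read by video densitometry. IC50 is the mean of triplicates in one experiment. Ratio is IC50 of sulfide over sulfoxide or sulfone.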

A short description of assay [2]: Hypoxia-selective cytotoxicity required to reduce cell survival to 10% of controls using V-79 cells in the clonogenic assay, with N2. The assay is classed as functional. The settings on record: Cricetulus griseus, V79. In short, it runs like this:
(§2)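 V-79 cells (500 000 per bottle) grown 20 h in MEM with 10% FBS. Hypoxic set gassed 2 h at 37 °C with humidified 95% N2/5% CO2. Drug in ethanol/water or DMF injected through septa. Exposure 3 h under air or hypoxia. Cells trypsinised, counted by trypan blue, 500 plated in triplicate for 6–8 days. Colonies stained with crystal violet, survival relative to solvent control.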

Assay [3] in a line: Hypoxia-selective cytotoxicity required to reduce cell survival to 10% of controls using V-79 cells in the clonogenic assay, with air. The assay is classed as functional. The settings on record: Cricetulus griseus, V79. In short, it runs like this: as §2
A short description of assay [4]: Relative cytotoxicity is expressed as the ratio of the IC50 values of the corresponding sulfide to sulfoxide or to sulfone. The class given is functional, Cricetulus griseus. The method, boiled down:
as §1

The nature of assay [5]: Hypoxic selectivity expressed as the ratio of IC50 values in air and nitrogen. The assay is classed as functional.
For assay [6], the species on record is Rattus norvegicus. Put plainly: Reduction potential (SCE) determined by differential pulse polarography of the sulfoxides […]. The assay is classed as functional.
For assay [7], the species on record is Rattus norvegicus. Put plainly: Bioreduction experiment was conducted by incubation of the sulfoxides with rat liver S-9 fractions in aerobic conditions(N2, 2-hydroxypyrimidine). The assay is classed as functional. The method, boiled down:
(§3)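 Rat liver S-9 fraction incubated with sulfoxide at 37 °C for 30 min with shaking. Aerobic vials were left open to air. Anaerobic vials were purged with N2 for 10 min before the compound was injected. Cofactor was NADPH, benzaldehyde, 2-hydroxypyrimidine or acetaldehyde, or none. Controls were boiled S-9 and S-9 without cofactors. For menadione, S-9 was preincubated aerobically with 1 equiv for 30 min, then benzaldehyde was added. Sulfide or sulfone was measured by HPLC or TLC densitometry.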

The species entered for assay [8] is Rattus norvegicus. Put plainly: Bioreduction experiment was conducted by incubation of the sulfoxides with rat liver S-9 fractions in aerobic conditions(N2, NADPH). The assay is classed as functional. The method, boiled down: as §3
Assay [9] is filed under the species Rattus norvegicus. Put plainly: Bioreduction experiment was conducted by incubation of the sulfoxides with rat liver S-9 fractions in aerobic conditions(N2, acetaldehyde). The class given is functional. In short, it runs like this: as §3
The species named for assay [10] is Rattus norvegicus. Put plainly: Bioreduction experiment was conducted by incubation of the sulfoxides with rat liver S-9 fractions in aerobic conditions(N2, menadione). The assay is classed as functional. In short, it runs like this: as §3
The species entered for assay [11] is Rattus norvegicus. In words: Bioreduction experiment was conducted by incubation of the sulfoxides with rat liver S-9 fractions in aerobic conditions(air, NADPH). The assay is classed as functional. In short, it runs like this: as §3
The species entered for assay [12] is Rattus norvegicus. Put plainly: Bioreduction experiment was conducted by incubation of the sulfoxides with rat liver S-9 fractions in aerobic conditions(air, benzaldehyde). The assay is classed as functional. The method, boiled down: as §3
The species entered for assay [13] is Rattus norvegicus. Put plainly: Bioreduction experiment was conducted by incubation of the sulfoxides with rat liver S-9 fractions in aerobic conditions(air, control). The assay is classed as functional. In short, it runs like this: as §3
The species entered for assay [14] is Rattus norvegicus. In words: Bioreduction experiment was conducted by incubation of the sulfoxides with rat liver S-9 fractions in aerobic conditions(air, without cofactors). The assay is classed as functional. The method, boiled down: as §3
The species entered for assay [15] is Rattus norvegicus. In words: Bioreduction experiment was conducted by incubation of the sulfoxides with rat liver S-9 fractions in anaerobic conditions (N2). The assay is classed as functional. The method, boiled down:
as §3

Assay [16] is filed under the species Rattus norvegicus. In words: Bioreduction experiment was conducted by incubation of the sulfoxides with rat liver S-9 fractions in anaerobic conditions(N2, without cofactors). The class given is functional. The method, boiled down:
as §3

Assay [17] is filed under the species Rattus norvegicus. In words: Bioreduction experiment was conducted by incubation of the sulfoxides with rat liver S-9 fractions in anaerobic conditions(N2, benzaldehyde). The assay is classed as functional. The method, boiled down:
as §3

Usually IC50 stands for the point on the concentration scale where inhibition reaches its midpoint. Lower therefore signals greater potency. One may read the IC90 as the concentration at which the effect reaches the 90% level. A low value points to an effect from little substance. In the case of `Cl.[O-][S+](c1ccc(Nc2c3ccccc3nc3ccccc23)cc1)c1ccc(N(CCCl)CCCl)cc1` (configuration not stated), the IC50 in assay [1] worked out at 26.2 µM. The IC90 worked out at 180 µM in assay [2] and 4950 µM in [3]. Further, the Cytotoxicity in assay [4] turned out to be 0.07. In [5], the Selectivity worked out at 27. The E in [6] is listed as 2.63 -V. The Bioreduction worked out at 1.34% in assay [7]; 1.37% in [8]; 1.79% in [9]; 1.07% in assay [10]; 0% in [11]; 0% in assay [12]. For the same molecule, the Bioreduction is listed as 0% in [13]; 0% in assay [14]; 0% in [15]; 1.29% in assay [16]; 2.28% in assay [17].

The record behind these values is ChEMBL document CHEMBL1133503 (J Med Chem, 2000).
